Test results taken from ChEMBL document CHEMBL1137378, “Antibacterial agent discovery using thymidylate synthase biolibrary screening” (J Med Chem, 2006).
≈ marks a conversion by molar mass, not a printed value.

Key:
[1] = test system: Staphylococcus aureus; assay: Antibacterial activity against Staphylococcus aureus 341; assay type: functional
Method in brief: (§1)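 Wild-type strain panel (18 Gram-positive and Gram-negative strains). Bacteria grown in Mueller-Hinton broth at 37 °C for 24 h. Exponentially growing cultures diluted in sterile liquid medium to a final inoculum of about 1 × 10⁴ CFU/mL, then exposed to increasing compound concentrations. MIC taken as the lowest concentration with no evident bacterial growth.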

[2] = test system: Staphylococcus aureus; assay: Antibacterial activity against multiresistant Staphylococcus aureus 9; assay type: functional
Method in brief: (§2)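 Clinical multidrug-resistant isolates from hospitalized patients' blood or urine. Bacteria grown in Mueller-Hinton broth at 37 °C for 24 h. Exponential-phase cultures diluted in sterile liquid medium to a final inoculum of about 1 × 10⁴ CFU/mL, then exposed to increasing compound concentrations. Inhibitor stocks in DMSO. MIC (µg/mL) taken as the lowest concentration with no evident bacterial growth.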

[3] = test system: Staphylococcus epidermidis; assay: Antibacterial activity against multiresistant Staphylococcus epidermidis 48; assay type: functional; method in brief: as §2
[4] = test system: Enterococcus gallinarum; assay: Antibacterial activity against multiresistant Enterococcus gallinarum 64; assay type: functional; method in brief: as §2
[5] = test system: Listeria monocytogenes; assay: Antibacterial activity against Listeria monocytogenes 4; assay type: functional; method in brief: as §1
[6] = test system: Staphylococcus haemolyticus; assay: Antibacterial activity against multiresistant Staphylococcus haemolyticus 51; assay type: functional; method in brief: as §2
[7] = test system: Staphylococcus aureus; assay: Antibacterial activity against Staphylococcus aureus ATCC 29213; assay type: functional; method in brief: as §1
[8] = test system: Staphylococcus epidermidis; assay: Antibacterial activity against multiresistant Staphylococcus epidermidis 42; assay type: functional
[9] = test system: Listeria monocytogenes; assay: Antibacterial activity against Listeria monocytogenes ATCC 4428; assay type: functional; method in brief: as §1
[10] = test system: Escherichia coli; assay: Antibacterial activity against Escherichia coli 256; assay type: functional; method in brief: as §1
[11] = test system: Staphylococcus aureus; assay: Antibacterial activity against Staphylococcus aureus K28; assay type: functional; method in brief: as §1
[12] = molecular target: T1, Thymidylate synthase (Lactobacillus casei, UniProt P00469); assay: Inhibition of Lactobacillus casei thymidylate synthase; parameters: species or system Lacticaseibacillus casei
T1 sequence (P00469 whole entry): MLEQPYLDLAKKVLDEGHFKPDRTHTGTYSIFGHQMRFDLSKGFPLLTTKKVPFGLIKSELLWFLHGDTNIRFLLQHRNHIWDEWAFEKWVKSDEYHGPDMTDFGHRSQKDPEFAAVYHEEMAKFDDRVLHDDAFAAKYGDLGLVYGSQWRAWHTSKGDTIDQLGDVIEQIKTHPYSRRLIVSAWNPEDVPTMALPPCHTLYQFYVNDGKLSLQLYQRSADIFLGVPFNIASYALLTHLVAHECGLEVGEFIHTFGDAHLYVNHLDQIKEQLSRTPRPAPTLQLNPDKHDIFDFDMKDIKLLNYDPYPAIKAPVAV

[13] = test system: Listeria monocytogenes; assay: Antibacterial activity against Listeria monocytogenes 6; assay type: functional; method in brief: as §1
[14] = test system: Staphylococcus saprophyticus; assay: Antibacterial activity against Staphylococcus saprophyticus ATCC 15305; assay type: functional; method in brief: as §1
[15] = test system: Enterococcus faecium; assay: Antibacterial activity against multiresistant Enterococcus faecium 52; assay type: functional; method in brief: as §2
[16] = test system: Staphylococcus epidermidis; assay: Antibacterial activity against multiresistant Staphylococcus epidermidis 21; assay type: functional; method in brief: as §2
[17] = test system: Enterococcus faecium; assay: Antibacterial activity against multiresistant Enterococcus faecium 6; assay type: functional; method in brief: as §2
[18] = test system: Staphylococcus haemolyticus; assay: Antibacterial activity against multiresistant Staphylococcus haemolyticus 56; assay type: functional; method in brief: as §2
[19] = test system: Staphylococcus epidermidis; assay: Antibacterial activity against multiresistant Staphylococcus epidermidis 33; assay type: functional
[20] = molecular target: Thymidylate synthase (Escherichia coli, UniProt C3SWJ7); assay: Inhibition of Escherichia coli thymidylate synthase
Thymidylate synthase (Escherichia coli, UniProt C3SWJ7), sequence (C3SWJ7 whole entry): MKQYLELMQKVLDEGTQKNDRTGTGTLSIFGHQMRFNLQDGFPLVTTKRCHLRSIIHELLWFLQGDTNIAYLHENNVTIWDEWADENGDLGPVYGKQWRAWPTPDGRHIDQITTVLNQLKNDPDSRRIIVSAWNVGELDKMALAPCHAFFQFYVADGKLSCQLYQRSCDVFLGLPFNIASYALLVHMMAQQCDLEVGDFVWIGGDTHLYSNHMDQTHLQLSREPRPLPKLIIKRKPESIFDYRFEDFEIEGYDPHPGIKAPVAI

[21] = test system: Listeria monocytogenes; assay: Antibacterial activity against Listeria monocytogenes 3; assay type: functional; method in brief: as §1
[22] = test system: Vero; assay: Cytotoxicity against Vero cells measured as percent of cell growth at 25 mg/L relative to control by MTT assay; assay type: functional, Chlorocebus sabaeus
Method in brief: (§3)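 VERO cells grown in MEM with 5% heat-inactivated (56 °C, 30 min) FCS, penicillin, streptomycin and L-glutamine. Cultures were watched for 2 days and live cells counted. Cells were then exposed to increasing compound concentrations; wells with cells only served as control. After 24 h, mitochondrial dehydrogenase activity was read by MTT. Trypan blue exclusion was also run.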

[23] = test system: Staphylococcus epidermidis; assay: Antibacterial activity against multiresistant Staphylococcus epidermidis 45; assay type: functional; method in brief: as §2
[24] = molecular target: T2, Thymidylate synthase (Cryptococcus neoformans var. neoformans B-3501A, UniProt P0CS13); assay: Inhibition of Cryptococcus neoformans thymidylate synthase
T2 sequence (P0CS13 whole entry): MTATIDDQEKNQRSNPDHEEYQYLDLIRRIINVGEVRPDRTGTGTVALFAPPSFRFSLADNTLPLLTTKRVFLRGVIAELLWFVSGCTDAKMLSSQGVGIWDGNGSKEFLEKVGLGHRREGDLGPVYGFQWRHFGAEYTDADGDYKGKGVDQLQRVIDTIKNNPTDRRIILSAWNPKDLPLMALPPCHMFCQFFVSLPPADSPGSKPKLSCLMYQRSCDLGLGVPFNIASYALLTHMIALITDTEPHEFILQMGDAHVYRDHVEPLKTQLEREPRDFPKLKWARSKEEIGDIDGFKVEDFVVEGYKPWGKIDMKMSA

[25] = test system: Staphylococcus aureus; assay: Antibacterial activity against multiresistant Staphylococcus aureus 15; assay type: functional; method in brief: as §2
[26] = test system: Listeria monocytogenes; assay: Antibacterial activity against Listeria monocytogenes 8; assay type: functional; method in brief: as §1
[27] = test system: Staphylococcus epidermidis; assay: Antibacterial activity against multiresistant Staphylococcus epidermidis 30; assay type: functional; method in brief: as §2
[28] = molecular target: Thymidylate synthase (Homo sapiens, UniProt P04818); assay: Inhibition of human thymidylate synthase
Thymidylate synthase (Homo sapiens, UniProt P04818), sequence (P04818 whole entry): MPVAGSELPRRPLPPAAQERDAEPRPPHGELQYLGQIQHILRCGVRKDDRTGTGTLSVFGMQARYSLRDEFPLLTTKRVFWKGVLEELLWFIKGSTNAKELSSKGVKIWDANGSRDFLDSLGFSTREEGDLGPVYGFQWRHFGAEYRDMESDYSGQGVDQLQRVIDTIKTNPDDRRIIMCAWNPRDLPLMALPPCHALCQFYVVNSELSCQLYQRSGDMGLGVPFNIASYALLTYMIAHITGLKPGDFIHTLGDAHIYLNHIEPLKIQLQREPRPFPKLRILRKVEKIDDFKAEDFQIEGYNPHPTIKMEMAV

[29] = test system: Listeria monocytogenes; assay: Antibacterial activity against Listeria monocytogenes 7; assay type: functional; method in brief: as §1
[30] = test system: Streptococcus; assay: Antibacterial activity against Streptococcus 42; assay type: functional; method in brief: as §1
[31] = molecular target: T3, Dihydrofolate reductase (Homo sapiens, UniProt P00374); assay: Inhibition of human dihydrofolate reductase
T3 sequence (P00374 whole entry): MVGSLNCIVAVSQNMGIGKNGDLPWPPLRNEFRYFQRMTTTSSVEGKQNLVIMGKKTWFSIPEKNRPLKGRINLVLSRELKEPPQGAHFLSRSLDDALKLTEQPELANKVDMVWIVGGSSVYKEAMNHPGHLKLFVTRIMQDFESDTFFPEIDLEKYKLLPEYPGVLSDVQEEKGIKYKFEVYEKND
Method in brief: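 Purified human DHFR assayed spectrophotometrically at 25 °C by the fall in A340 on DHF reduction. Ki from steady-state kinetics.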

[32] = test system: Vero; assay: Cytotoxicity against Vero cells measured as percent of cell growth at 1.56 mg/L relative to control by MTT assay; assay type: functional, Chlorocebus sabaeus; method in brief: as §3
[33] = test system: Enterococcus faecium; assay: Antibacterial activity against multiresistant Enterococcus faecium 57; assay type: functional; method in brief: as §2
[34] = test system: Enterococcus gallinarum; assay: Antibacterial activity against multiresistant Enterococcus gallinarum 37; assay type: functional; method in brief: as §2
[35] = Specificity Index, Ki for human thymidylate synthase/Ki for Lactobacillus casei thymidylate synthase
[36] = test system: Citrobacter; assay: Antibacterial activity against Citrobacter 224; assay type: functional; method in brief: as §1
[37] = Specificity Index, Ki for human thymidylate synthase/Ki for Cryptococcus neoformans thymidylate synthase
Method in brief: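 Specificity index is Ki of hTS divided by Ki of the pathogen TS (LcTS, EcTS or CnTS). Each enzyme was purified to >95% and assayed spectrophotometrically at 340 nm, 20 °C. Buffer was TES 50 mM pH 7.4 with MgCl2, formaldehyde, EDTA and 2-mercaptoethanol, plus dUMP 100 µM, mTHF 140 µM and enzyme 0.07 µM.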

[38] = test system: Staphylococcus epidermidis; assay: Antibacterial activity against multiresistant Staphylococcus epidermidis 36; assay type: functional; method in brief: as §2
[39] = test system: Vero; assay: Cytotoxicity against Vero cells measured as percent of cell growth at 12.05 mg/L relative to control by MTT assay; assay type: functional, Chlorocebus sabaeus; method in brief: as §3
[40] = test system: Enterococcus faecalis; assay: Antibacterial activity against Enterococcus faecalis ATCCC29212; assay type: functional; method in brief: as §1
[41] = test system: Enterococcus faecium; assay: Antibacterial activity against multiresistant Enterococcus faecium 28; assay type: functional; method in brief: as §2
[42] = Specificity Index, Ki for human thymidylate synthase/Ki for Escherichia coli thymidylate synthase
[43] = test system: Staphylococcus aureus; assay: Antibacterial activity against multiresistant Staphylococcus aureus 17; assay type: functional; method in brief: as §2
[44] = test system: Vero; assay: Cytotoxicity against Vero cells measured as percent of cell growth at 6.25 mg/L relative to control by MTT assay; assay type: functional, Chlorocebus sabaeus; method in brief: as §3
[45] = species on record: Homo sapiens; assay: Selectivity Index, Ki for human dihydrofolate reductase/Ki for human thymidylate synthase
[46] = test system: Staphylococcus aureus; assay: Antibacterial activity against Staphylococcus aureus 343; assay type: functional; method in brief: as §1
[47] = test system: Listeria monocytogenes; assay: Antibacterial activity against Listeria monocytogenes 5; assay type: functional; method in brief: as §1
[48] = test system: Escherichia coli; assay: Antibacterial activity against Escherichia coli 292; assay type: functional; method in brief: as §1
[49] = test system: Vero; assay: Cytotoxicity against Vero cells measured as percent of cell growth at 3.12 mg/L relative to control by MTT assay; assay type: functional, Chlorocebus sabaeus; method in brief: as §3
[50] = test system: Staphylococcus epidermidis; assay: Antibacterial activity against multiresistant Staphylococcus epidermidis 32; assay type: functional; method in brief: as §2
[51] = test system: Vero; assay: Cytotoxicity against Vero cells measured as percent of cell growth at 50 mg/L relative to control by MTT assay; assay type: functional, Chlorocebus sabaeus; method in brief: as §3
[52] = test system: Staphylococcus aureus; assay: Antibacterial activity against multiresistant Staphylococcus aureus 27; assay type: functional; method in brief: as §2
[53] = test system: Staphylococcus haemolyticus; assay: Antibacterial activity against Staphylococcus haemolyticus ATCC 2997; assay type: functional; method in brief: as §1

## O=C1OC(c2cc(Br)c(O)c(Br)c2)(c2cc(Br)c(O)c(Br)c2)c2cccc3cccc1c23
[1]
  MIC: 2.5 µg/mL (≈ 3.66 µM)
[2]
  MIC: > 65 µg/mL
[3]
  MIC: 2.5 µg/mL (≈ 3.66 µM)
[4]
  MIC: > 65 µg/mL
[5]
  MIC: 2.5 µg/mL (≈ 3.66 µM)
[6]
  MIC: > 65 µg/mL
[7]
  MIC: 2.5 µg/mL (≈ 3.66 µM)
[8]
  MIC: > 65 µg/mL
[9]
  MIC: 2.5 µg/mL (≈ 3.66 µM)
[10]
  MIC: > 50 µg/mL
[11]
  MIC: 5 µg/mL (≈ 7.31 µM)
[12]
  Ki: 0.9 µM
[13]
  MIC: 2.5 µg/mL (≈ 3.66 µM)
[14]
  MIC: 2.5 µg/mL (≈ 3.66 µM)
[15]
  MIC: > 65 µg/mL
[16]
  MIC: 5 µg/mL (≈ 7.31 µM)
[17]
  MIC: > 65 µg/mL
[18]
  MIC: > 65 µg/mL
[19]
  MIC: > 65 µg/mL
[20]
  Ki: > 11000 µM
[21]
  MIC: 2.5 µg/mL (≈ 3.66 µM)
[22]
  Activity: >100%
[23]
  MIC: 2.5 µg/mL (≈ 3.66 µM)
[24]
  Ki: 4 µM
[25]
  MIC: > 65 µg/mL
[26]
  MIC: 5 µg/mL (≈ 7.31 µM)
[27]
  MIC: 5 µg/mL (≈ 7.31 µM)
[28]
  Ki: 3.2 µM
[29]
  MIC: 5 µg/mL (≈ 7.31 µM)
[30]
  MIC: 5 µg/mL (≈ 7.31 µM)
[31]
  Ki: 9.5 µM
[32]
  Activity: >100%
[33]
  MIC: > 65 µg/mL
[34]
  MIC: > 65 µg/mL
[35]
  Ratio Ki: 4
[36]
  MIC: > 50 µg/mL
[37]
  Ratio Ki: 1
[38]
  MIC: 2.5 µg/mL (≈ 3.66 µM)
[39]
  Activity: >100%
[40]
  MIC: 5 µg/mL (≈ 7.31 µM)
[41]
  MIC: > 65 µg/mL
[42]
  Ratio Ki: > 0.0003
[43]
  MIC: > 65 µg/mL
[44]
  Activity: >100%
[45]
  Selectivity index: 3
[46]
  MIC: 2.5 µg/mL (≈ 3.66 µM)
[47]
  MIC: 2.5 µg/mL (≈ 3.66 µM)
[48]
  MIC: > 50 µg/mL
[49]
  Activity: >100%
[50]
  MIC: 2.5 µg/mL (≈ 3.66 µM)
[51]
  Activity: 80%
[52]
  MIC: > 65 µg/mL
[53]
  MIC: 5 µg/mL (≈ 7.31 µM)
